Measured values published in ChEMBL document CHEMBL1255440, “An antimicrobial peptide that targets DNA repair intermediates in vitro inhibits Salmonella growth within murine macrophages” (Antimicrob Agents Chemother, 2010).

Key:
[1] = tested on: J774.A1; assay: Drug uptake in mouse J774A1 cells at 0.5 uM after 5 mins by confocal laser microscopy; assay type: ADME, cell-based; conditions: j774.a1, 5 min
How it was run: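 Cells were seeded at 200,000 per chamber-slide well and left to adhere overnight at 37°C. They were then exposed in DMEM to peptide carrying an N-terminal rhodamine label, at 37°C or, where stated, 4°C. Cells were washed three times in PBS, fixed in 4% paraformaldehyde for 30 min, and mounted in antifade. Optical slices near the cell centre were imaged by confocal laser microscopy.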

[2] = tested on: J774.A1; assay: Cytotoxicity against mouse J774A1 cells assessed as metabolic activity at 50 uM after 24 hrs by MTT assay; assay type: ADME, cell-based; conditions: j774.a1, 24 h
How it was run: (§1)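 Cells seeded at 40,000/well in 96-well plates, overnight 37°C 5% CO2, then treated 24 h in fresh DMEM. MTT (4 mg/ml stock in PBS) added for up to 3 h. Formazan solubilized overnight at 37°C in SDS/dimethylformamide/acid lysis buffer, OD read at 575 nm. Paired t tests.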

[3] = tested on: J774.A1; assay: Drug uptake in mouse J774A.1 cells assessed as dimer to monomer peptide ratio at 150 uM after 24 hrs at 4 degC by HPLC analysis; conditions: J774A.1, 24 h
[4] = tested on: J774.A1; assay: Drug uptake in mouse J774A1 cells assessed as total peptide concentration at 50 uM after 5 hrs at 4 degC by HPLC analysis; assay type: ADME, cell-based; conditions: j774.a1, 5 h
How it was run: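 J774A.1 cells were seeded at 300,000 per well and allowed to adhere for 24 h at 37°C in 5% CO2. Medium was replaced with DMEM containing unlabeled peptide, and cells were held at 37°C or 4°C. After three washes in ice-cold PBS, cells were lysed in NP-40 buffer and debris spun out. Reverse-phase HPLC was read at 280 nm. Peaks at 17.5 and 17.75 min were integrated against a standard curve. Intracellular mM was calculated from 300,000 cells at 1 pl each, using monomer mass.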

[5] = tested on: J774.A1; assay: Drug uptake in mouse J774A1 cells assessed as total peptide concentration at 150 uM after 24 hrs at 37 degC by HPLC analysis; assay type: ADME, cell-based; conditions: j774.a1, 24 h
How it was run: (§2)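 J774A.1 cells were incubated with unlabeled peptide for 5 or 24 h at 37°C or 4°C, washed in ice-cold PBS and lysed with NP-40 buffer. Lysates were run on reverse-phase HPLC with an acetonitrile/0.1% TFA gradient and A280 fractions. Monomer (~17.5 min) and dimer (~17.75 min) peak areas were compared against a standard curve. Intracellular mM was calculated using 300,000 cells and 1 pl/cell, with concentration expressed as monomer mass.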

[6] = tested on: J774.A1; assay: Drug uptake in mouse J774A1 cells assessed as dimer to monomer peptide ratio at 50 uM after 24 hrs at 37 degC by HPLC analysis; assay type: ADME, cell-based; conditions: j774.a1, 24 h; how it was run: as §2
[7] = Drug uptake in mouse peritoneal macrophages assessed as total peptide concentration at 150 uM after 24 hrs at 37 degC by HPLC analysis; assay type: ADME, cell-based; conditions: peritoneal macrophage cell
How it was run: (§3)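 Macrophages were elicited in 8–12-week-old female BALB/c mice with 4% thioglycolate i.p. and harvested by lavage 4 days later. Cells were seeded at 300,000 per well for 24 h, then given unlabeled peptide in DMEM for 24 h at 37°C. Lysates were run on reverse-phase HPLC at A280. Monomer (17.5 min) and dimer (17.75 min) peak areas were compared with a standard curve. Concentration assumed 1 pl per cell; values are means of three determinations.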

[8] = Cytotoxicity against mouse J774A1 cells assessed as live cells at 50 uM by calcein AM assay; assay type: cell-based, J774.A1; conditions: read-out: Activity
How it was run: (§4)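 Cells seeded at 300,000/well and allowed to adhere, then given fresh DMEM with or without peptide for 24 h. Cells trypsinized, stained with a mammalian Live/Dead viability/cytotoxicity kit and analyzed by flow cytometry. Wilcoxon exact test.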

[9] = tested on: Salmonella typhimurium; assay: Antibacterial activity against 10 MOI Salmonella enterica subsp. enterica serovar Typhimurium G785 transfected with SOS-inducible beta-galactosidase reporter infected in mouse J774A1 cells assessed as bacterial number at 100 uM after 24 hrs postinfection; assay type: functional, J774.A1
How it was run: (§5)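 J774A.1 cells infected at MOI 10 with sulA promoter-lacZ reporter strain G785 using the gentamicin-protection protocol, treated with peptide (DMSO vehicle controls) plus 15 μg/ml gentamicin for 4 or 24 h. Released bacteria were plated for colony counts in parallel, and were incubated with 33 μM C12FDG (with 0.2 mM EDTA) in LB for 2 h at 37°C. Flow cytometry gave % fluorescein-positive among LPS-antibody-positive particles; Wilcoxon exact test.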

[10] = tested on: Salmonella typhimurium; assay: Antibacterial activity against 1 MOI Salmonella enterica subsp. enterica serovar Typhimurium infected in mouse peritoneal macrophages assessed as reduction in bacterial growth at 50 uM after 24 hrs; assay type: functional; parameters: scale not given: the % may be the effect or the level left
How it was run: (§6)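 J774A.1 cells or thioglycolate-elicited BALB/c peritoneal macrophages seeded at 200,000/well, overnight 37°C 5% CO2; infected with GFP strain SDT1416, 1 h invasion, washed, 1 h in DMEM with 15 μg/ml gentamicin. Then fresh DMEM plus 15 μg/ml gentamicin with or without peptide (DMSO vehicle) for 24 h at 37°C; macrophages lysed with 1% Triton X-100, plated on LB agar for CFU.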

[11] = Cytotoxicity against mouse peritoneal macrophages assessed as dead cells at 50 uM by propidium iodide assay; assay type: cell-based; conditions: peritoneal macrophage cell; how it was run: as §4
[12] = Cytotoxicity against mouse J774A1 cells assessed as reduction in metabolic activity at 100 uM after 24 hrs by MTT assay; assay type: ADME, cell-based, J774.A1; conditions: read-out: INH; how it was run: as §1
[13] = Cytotoxicity against mouse peritoneal macrophages assessed as dead cells at 100 uM by propidium iodide assay; assay type: cell-based; conditions: peritoneal macrophage cell; how it was run: as §4
[14] = Cytotoxicity against mouse peritoneal macrophages assessed as metabolic activity upto 100 uM after 24 hrs by MTT assay; assay type: ADME, cell-based; conditions: peritoneal macrophage cell; how it was run: as §1
[15] = tested on: Salmonella typhimurium; assay: Antibacterial activity against 10 MOI Salmonella enterica subsp. enterica serovar Typhimurium G785 transfected with SOS-inducible beta-galactosidase reporter infected in mouse J774A1 cells assessed as bacterial number at 150 uM after 4 hrs postinfection; assay type: functional, J774.A1; how it was run: as §5
[16] = tested on: J774.A1; assay: Drug uptake in mouse J774A.1 cells assessed as dimer to monomer peptide ratio at 50 uM after 24 hrs at 4 degC by HPLC analysis; conditions: J774A.1, 24 h
[17] = tested on: Salmonella typhimurium; assay: Antibacterial activity against 10 MOI Salmonella enterica subsp. enterica serovar Typhimurium G785 transfected with SOS-inducible beta-galactosidase reporter infected in mouse J774A1 cells assessed as SOS induction at 50 uM after 24 hrs postinfection; assay type: functional, J774.A1; how it was run: as §5
[18] = tested on: Salmonella typhimurium; assay: Antibacterial activity against 10 MOI Salmonella enterica subsp. enterica serovar Typhimurium G785 transfected with SOS-inducible beta-galactosidase reporter infected in mouse J774A1 cells assessed as bacterial number at 150 uM after 24 hrs postinfection; assay type: functional, J774.A1; how it was run: as §5
[19] = tested on: J774.A1; assay: Drug uptake in mouse J774A1 cells assessed as total peptide concentration at 100 uM after 24 hrs at 37 degC by HPLC analysis; assay type: ADME, cell-based; conditions: j774.a1, 24 h; how it was run: as §2
[20] = Drug uptake in mouse peritoneal macrophages assessed as dimer to monomer peptide ratio at 50 uM after 24 hrs at 37 degC by HPLC analysis; assay type: ADME, cell-based; conditions: peritoneal macrophage cell; how it was run: as §3
[21] = Drug uptake in mouse peritoneal macrophages assessed as total peptide concentration at 100 uM after 24 hrs at 37 degC by HPLC analysis; assay type: ADME, cell-based; conditions: peritoneal macrophage cell; how it was run: as §3
[22] = tested on: Salmonella typhimurium; assay: Antibacterial activity against 1 MOI Salmonella enterica subsp. enterica serovar Typhimurium infected in mouse peritoneal macrophages assessed as reduction in bacterial growth at 150 uM after 24 hrs relative to DMEM control; assay type: functional; parameters: scale not given: the % may be the effect or the level left; how it was run: as §6

Drug uptake [1]: Active
Ratio [3]: 15.5
Drug uptake [4]: 1.2 mM
Drug uptake [5]: 30.1 mM
Ratio [6]: 1.7
Drug uptake [7]: 24.8 mM
Ratio [16]: 7.4
Drug uptake [19]: 16.9 mM
Ratio [20]: 0.9
Drug uptake [21]: 7.4 mM
Structure (SMILES): N=C(N)NCCC[C@@H](NC(=O)[C@@H](CS)NC(=O)[C@@H](Cc1ccc(O)cc1)NC(=O)[C@@H](Cc1c[nH]c2ccccc12)NC(=O)[C@@H](CCCNC(=N)N)NC(=O)[C@H](N)Cc1c[nH]c2ccccc12)C(=O)O
Activity [2]: Non-toxic
viability at 50 µM [8]: 93%
Activity [9]: 2.8%
Activity [10]: 34%
Activity [11]: 3.2%
cytotoxicity at 24 h, 100 µM [12]: 17.3%
Activity [13]: 3.1%
Activity [14]: Non-toxic
Activity [15]: 3%
Activity [17]: 0.4%
Activity [18]: 1.9%
Activity [22]: 72.3%
